Measurements from ChEMBL document CHEMBL1127484, “5-Aryl-3-(alkylthio)-4H-1,2,4-triazoles as selective antagonists of strychnine-induced convulsions and potential antispastic agents” (J Med Chem, 1994).
The source made the active and inactive calls.

Key:
Mus musculus [1] = test: Effective dose required for antagonist activity against maximal electroshock induced seizures in mice when administered intraperitoneally; assay type: functional; conditions: ip
In short: (§1)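 CD-1 male mice (18–26 g), groups of 5 or 10, housed individually, dosed ip in distilled H2O or H2O/Tween 80. Convulsant given 30 min later. Strychnine sulfate 2.7 mg/kg ip: protection = no tonic extension >15 min. MES 50 mA, 0.2 s, corneal: no tonic hind-limb extension. PTZ 60 mg/kg iv: no clonic seizures for 2 min. MPA 100 mg/kg iv: no seizures for 5 min. ED50 by quantal analysis from ≥4 doses, ≥10 mice each.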

Mus musculus [2] = test: Effective dose required for antagonist activity against 3-mercaptopropionic-acid induced seizures in mice when administered intraperitoneally; assay type: functional; conditions: ip; in short: as §1
[3] = Dose encompassing the 50% lethal effect was recorded when administered intraperitoneally in mice; assay type: ADME, organism-based; conditions: mouse, in vivo, ip
In short: (§2)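 Deaths were recorded over the 7 days after dosing. The estimated LD50 was taken as the dose range spanning 50% lethality.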

Mus musculus [4] = test: Effective dose required for antagonist activity against pentylenetetrazole-induced seizures in mice when administered intraperitoneally; assay type: functional; conditions: ip; in short: as §1
Mus musculus [5] = test: Effective dose required for antagonist activity against strychnine induced seizures in mice when administered intraperitoneally; assay type: functional; conditions: ip; in short: as §1
Mus musculus [6] = test: Effective dose required for antagonist activity against strychnine induced seizures in mice when administered intraperitoneally; Range is 50-100; assay type: functional; conditions: ip; in short: as §1
Mus musculus [7] = test: Effective dose required for antagonist activity against pentylenetetrazole-induced seizures in mice when administered intraperitoneally; Range is 100-200; assay type: functional; conditions: ip; in short: as §1
Mus musculus [8] = test: Effective dose required for antagonist activity against pentylenetetrazole-induced seizures in mice when administered intraperitoneally; Range is 50-100; assay type: functional; conditions: ip; in short: as §1
[9] = Dose encompassing the 50% lethal effect was recorded when administered intraperitoneally in mice; Range is 400-800; assay type: ADME, organism-based; conditions: mouse, in vivo, ip; in short: as §2
Mus musculus [10] = test: Effective dose required for antagonist activity against 3-mercaptopropionic-acid-induced seizures in mice when administered intraperitoneally; Range is 100-200; assay type: functional; conditions: ip; in short: as §1
[11] = Dose encompassing the 50% lethal effect was recorded when administered intraperitoneally in mice; 400-800; assay type: ADME, organism-based; conditions: mouse, in vivo, ip; in short: as §2
Mus musculus [12] = test: Effective dose required for antagonist activity against pentylenetetrazole-induced seizures in mice when administered intraperitoneally; 100-200; assay type: functional; conditions: ip; in short: as §1
[13] = molecular target: T1, GABA-A receptor; anion channel (Rattus norvegicus) (UniProt O09028+P15431+P18506+P18508+P19969+P20236+P23574+P23576+P28471+P28473+P30191+P62813+P63079+P63138+Q91ZM7+Q9ES14); test: In vitro displacement of [3H]muscimol from GABA-A receptor in rat cortical membranes at 100 uM (Inactive); assay type: cell membranes; conditions: Membrane
Rattus norvegicus [14] = test: Effect of compound on hyperreflexia in spinal transected rats at 20 mg/Kg; assay type: functional
In short: (§3)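 Spinal-transected rats, 5-10 weeks post-transection. Hind-limb activity recorded by transducer. Output integrated over the first 3 s after leg pull (stretch-evoked reflex function) and over the next 57 s (spontaneous hyperreflexia). Sessions were run before and after ip dosing. Test agent given as suspension in distilled H2O/1% Tween 80, or as solution in distilled H2O. Data expressed as % of control; paired t test or least-squared-means comparisons.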

Rattus norvegicus [15] = test: Effect of compound on reflux function in spinal transected rats at 40 mg/Kg; assay type: functional; in short: as §3
[16] = molecular target: T1, GABA-A receptor; anion channel (Rattus norvegicus); test: In vitro displacement of [35S]TBPS at GABA-A picrotoxin convulsant site in rat cortical membranes at 100 uM (Inactive); assay type: cell membranes; conditions: Membrane
Rattus norvegicus [17] = test: Effect of compound on reflux function in spinal transected rats at 20 mg/Kg; assay type: functional; in short: as §3
[18] = molecular target: GABA B receptor (Rattus norvegicus) (UniProt Q9Z0U4+O88871); test: In vitro displacement of [3H]baclofen at GABA-B receptor in rat cortical membranes at 100 uM (Inactive); assay type: cell membranes; conditions: Membrane
[19] = molecular target: T1, GABA-A receptor; anion channel (Rattus norvegicus); test: In vitro displacement of [3H]flunitrazepam at GABA-A benzodiazepine site in rat cortical membranes at 100 uM (Inactive); assay type: cell membranes; conditions: Membrane
Rattus norvegicus [20] = test: Effect of compound on hyperreflexia in spinal transected rats at 10 mg/Kg; assay type: functional; in short: as §3
[21] = molecular target: Gamma-aminobutyric acid receptor subunit gamma-1 (Rattus norvegicus) (UniProt P23574); test: Enhancement of 1 uM muscimol-stimulated 36Cl- uptake into rat cerebellar membrane; assay type: functional; conditions: Cerebellum
Sequence of Gamma-aminobutyric acid receptor subunit gamma-1 (Rattus norvegicus) (P23574 whole entry): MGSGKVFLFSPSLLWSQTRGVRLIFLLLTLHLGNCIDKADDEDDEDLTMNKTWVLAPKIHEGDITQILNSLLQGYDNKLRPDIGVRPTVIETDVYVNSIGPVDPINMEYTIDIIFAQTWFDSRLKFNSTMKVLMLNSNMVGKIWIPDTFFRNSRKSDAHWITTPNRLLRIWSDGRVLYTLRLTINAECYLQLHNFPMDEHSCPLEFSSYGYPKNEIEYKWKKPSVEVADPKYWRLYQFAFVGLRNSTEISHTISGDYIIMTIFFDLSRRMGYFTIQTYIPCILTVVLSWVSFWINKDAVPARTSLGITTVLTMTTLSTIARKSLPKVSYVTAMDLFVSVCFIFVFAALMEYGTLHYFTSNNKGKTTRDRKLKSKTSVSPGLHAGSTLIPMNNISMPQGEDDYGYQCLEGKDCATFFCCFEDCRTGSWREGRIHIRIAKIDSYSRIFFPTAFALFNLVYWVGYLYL
In short: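 Rat cerebellar membrane vesicles (adult male Sprague-Dawley) in HEPES/Tris buffer, pH 7.5. Preincubated on ice for 15 min with vehicle (0.2% DMSO) or 10 μM compound, then 5 min at 34 °C. 36Cl uptake run for 3 s with 1 μM muscimol and stopped by ice-cold 100 μM picrotoxin buffer plus filtration. Muscimol-stimulated uptake = uptake minus uptake without muscimol, in nmol/mg protein/3 s. Mean ± SEM, n = 3; Student's t test.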

Rattus norvegicus [22] = test: Effect of compound on reflux function in spinal transected rats at 5 mg/Kg; assay type: functional; in short: as §3
Rattus norvegicus [23] = test: Effect of compound on […] function in spinal transected rats at 10 mg/Kg; assay type: functional; in short: as §3
Rattus norvegicus [24] = test: Effect of compound on hyperreflexia in spinal transected rats at 40 mg/Kg; assay type: functional; in short: as §3
Mus musculus [25] = test: Effective dose required for antagonist activity against maximal electroshock induced seizures in mice when administered intraperitoneally; Range is 100-200; assay type: functional; conditions: ip; in short: as §1

Row | Compound | ED50 (Mus musculus [1]) | ED50 (Mus musculus [2]) | LD50 [3] | ED50 (Mus musculus [4]) | ED50 (Mus musculus [5]) | also measured
1 | COc1ccc(-c2nnc(S(C)(=O)=O)n2C)cc1 | > 200 mg/kg | > 200 mg/kg | > 800 mg/kg | > 200 mg/kg | > 200 mg/kg | –
2 | Cc1ccc(-c2nnc([S+](C)[O-])n2C)cc1 (stereo unspecified) | > 200 mg/kg | > 200 mg/kg | > 800 mg/kg | > 200 mg/kg | – | ED50 (Mus musculus [6]): 100 mg/kg
3 | CC[S+]([O-])c1nnc(-c2ccccc2)n1C (stereo unspecified) | > 200 mg/kg | > 200 mg/kg | > 800 mg/kg | – | – | ED50 (Mus musculus [7]): 200 mg/kg
4 | CSc1nc(-c2ccc(Cl)cc2)nn1C | > 200 mg/kg | > 200 mg/kg | > 800 mg/kg | – | > 200 mg/kg | ED50 (Mus musculus [8]): 100 mg/kg
5 | CSc1nnc(-c2ccccc2F)n1C | > 200 mg/kg | – | – | 61.3 mg/kg | 8.8 mg/kg | LD50 [9]: 800 mg/kg
6 | CSc1nnc(-c2cccc3ccccc23)n1C | > 200 mg/kg | > 200 mg/kg | > 800 mg/kg | > 200 mg/kg | > 200 mg/kg | –
7 | CCS(=O)(=O)c1nnc(-c2ccccc2)n1C | > 200 mg/kg | – | > 800 mg/kg | – | – | ED50 (Mus musculus [8]): 100 mg/kg; ED50 (Mus musculus [10]): 200 mg/kg
8 | Cn1c(-c2cccs2)nnc1S(C)(=O)=O | > 200 mg/kg | > 200 mg/kg | > 800 mg/kg | > 200 mg/kg | > 200 mg/kg | –
9 | CSc1nnc(-c2ccc(Cl)cc2)n1C | > 200 mg/kg | – | > 800 mg/kg | > 200 mg/kg | 28.1 mg/kg | –
10 | CCS(=O)(=O)c1nnc(-c2ccccc2F)n1C | > 200 mg/kg | > 200 mg/kg | > 800 mg/kg | – | 85.8 mg/kg | ED50 (Mus musculus [7]): 200 mg/kg
11 | Cn1c(-c2cccc(F)c2)nnc1S(C)(=O)=O | > 200 mg/kg | > 200 mg/kg | > 800 mg/kg | > 200 mg/kg | 12.1 mg/kg | –
12 | CCSc1nnc(-c2ccccc2)n1C | > 200 mg/kg | > 200 mg/kg | – | – | > 200 mg/kg | LD50 [11]: 800 mg/kg; ED50 (Mus musculus [12]): 200 mg/kg
13 | CSc1nnc(-c2cccc(F)c2)n1C | > 200 mg/kg | > 200 mg/kg | > 800 mg/kg | > 200 mg/kg | 13.8 mg/kg | –
14 | CSc1nnc(-c2cccs2)n1C | > 100 mg/kg | > 100 mg/kg | – | > 100 mg/kg | 34.1 mg/kg | LD50 [9]: 800 mg/kg
15 | CSc1nc(-c2ccccc2)n(C)n1 | > 100 mg/kg | > 100 mg/kg | > 800 mg/kg | > 100 mg/kg | > 100 mg/kg | –
16 | Cn1c(-c2ccccc2)nnc1S(C)(=O)=O | > 200 mg/kg | > 200 mg/kg | > 800 mg/kg | 55 mg/kg | – | Displacement [13]: inactive; Control (Rattus norvegicus [14]): 78%; Control (Rattus norvegicus [15]): 87%; Displacement [16]: inactive; Control (Rattus norvegicus [17]): 114%; Displacement [18]: inactive; Displacement [19]: inactive; Control (Rattus norvegicus [20]): 46%; Uptake (nM 3s-1 (mg of protein)-1) [21]: 3.82; Control (Rattus norvegicus [22]): 101%; Control (Rattus norvegicus [23]): 116%; Control (Rattus norvegicus [24]): 43%
17 | Cn1nc([S+](C)[O-])nc1-c1ccccc1 (stereo unspecified) | > 200 mg/kg | > 200 mg/kg | > 800 mg/kg | > 200 mg/kg | > 200 mg/kg | –
18 | CCSc1nnc(-c2ccccc2F)n1C | – | > 200 mg/kg | – | – | – | ED50 (Mus musculus [8]): 100 mg/kg; ED50 (Mus musculus [25]): 200 mg/kg; LD50 [9]: 800 mg/kg
19 | COc1ccc(-c2nnc([S+](C)[O-])n2C)cc1 (stereo unspecified) | > 100 mg/kg | > 100 mg/kg | – | > 100 mg/kg | – | ED50 (Mus musculus [6]): 100 mg/kg; LD50 [9]: 800 mg/kg
20 | Cn1c(-c2cccc3ccccc23)nnc1S(C)(=O)=O | > 200 mg/kg | > 200 mg/kg | > 800 mg/kg | > 200 mg/kg | > 200 mg/kg | –
21 | Cn1nc(-c2ccccc2)nc1S(C)(=O)=O | > 200 mg/kg | > 200 mg/kg | > 800 mg/kg | > 200 mg/kg | > 200 mg/kg | –
